Bioassay records deposited in PubChem BioAssay by The Scripps Research Institute Molecular Screening Center.
CHO parental Ca = signal in parental CHO cells, OX1R antagonist counter-screen. inhibition, % at 5.6 µM. hit rate 0.63% among 330,000. parental CHO-K1, ATP-induced calcium, Fluo-8 fluorescence. AID 463079;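 active means inhibition above that plate's mean sample inhibition plus 3 SD, cut at about 26% in these data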;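 further: 0% = ATP-challenged DMSO wells and 100% = DMSO wells without ATP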
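Test system: untransfected parental CHO cell line; also added: ATP stimulus; dosing: 5.6 µM, single dose; signal: calcium-sensitive Fluo-8 fluorescence; measure: percent inhibition of ATP-evoked calcium rise, normalized to controls; benchmarks: low control ATP plus DMSO, high control DMSO only; replication: one well per compound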
TAAR1 agonist = human TAAR1 agonism. Q96RJ0. CHO RD-HGA16 TAAR1, Fluo-8 calcium fluorescence; vehicle wells 0%, saturating PEA agonist 100%. activation, % at 3 µM. hit rate 0.99% among 360,000;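 active means activation above the mean activation of all test compounds in the run plus 3 SD, cut at about 38% in these data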
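System: CHO-derived RD-HGA16 cells with stable Gα16 and human TAAR1 / Times: 17-24 h plating, Fluo-8 75 min 37 °C, 30 min RT / Technique: calcium-sensitive Fluo-8 signal, excitation 470-495, emission 515-575 nm / Measure: % activation relative to PEA EC100 response / Benchmarks: DMSO and PEA EC100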
OX1R antag-1 = antagonists of human orexin 1 receptor (OX1R) | O43613 | OX1R-expressing cells, FRET antagonist read-out | inhibition, % at 6.6 µM | hit rate 1.8% among 330,000 | AID 485270; in the data active means inhibition mostly above about 38%, no sharp cut-off; inactive means mostly below about 40%;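 further: 0% = agonist challenge alone and 100% = reference antagonist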
Target sequence (O43613 whole entry, looked up): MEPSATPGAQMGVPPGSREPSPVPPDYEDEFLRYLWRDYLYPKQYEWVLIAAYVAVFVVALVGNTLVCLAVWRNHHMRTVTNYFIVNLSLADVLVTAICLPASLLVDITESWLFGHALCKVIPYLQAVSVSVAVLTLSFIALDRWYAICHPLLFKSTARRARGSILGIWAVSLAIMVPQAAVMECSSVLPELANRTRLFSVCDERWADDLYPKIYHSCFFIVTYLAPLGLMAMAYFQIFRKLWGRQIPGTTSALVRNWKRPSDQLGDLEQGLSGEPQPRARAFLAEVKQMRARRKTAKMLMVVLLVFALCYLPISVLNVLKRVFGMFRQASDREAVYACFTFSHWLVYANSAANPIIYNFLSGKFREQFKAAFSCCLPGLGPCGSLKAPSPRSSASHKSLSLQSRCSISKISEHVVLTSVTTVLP
OX1R antag-2 = antagonists of human orexin 1 receptor. CHO/OX1R cells, Fluo-8 calcium fluorescence, orexin A. inhibition, % at 5 µM. hit rate 0.43% among 330,000;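 active means inhibition above its plate's threshold, mean inhibition of all tested compounds on the plate plus 3 SD, cut at about 37% in these data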;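 further: 0% = orexin A challenge wells and 100% = SB-334867-A antagonist wells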
GPR7 antagonist = blocks human GPR7 receptor signaling | P48145 | hit rate 1.1% among 290,000 | GPR7-expressing cells, fluorescence antagonist assay | inhibition, % at 4.4 µM | AID 1861; in the data active means inhibition above about 16%, passing the limit was not always enough;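 further: cells stimulated with the agonist NPW; 0% = agonist with vehicle and 100% = vehicle without agonist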
Target sequence (P48145 whole entry, looked up): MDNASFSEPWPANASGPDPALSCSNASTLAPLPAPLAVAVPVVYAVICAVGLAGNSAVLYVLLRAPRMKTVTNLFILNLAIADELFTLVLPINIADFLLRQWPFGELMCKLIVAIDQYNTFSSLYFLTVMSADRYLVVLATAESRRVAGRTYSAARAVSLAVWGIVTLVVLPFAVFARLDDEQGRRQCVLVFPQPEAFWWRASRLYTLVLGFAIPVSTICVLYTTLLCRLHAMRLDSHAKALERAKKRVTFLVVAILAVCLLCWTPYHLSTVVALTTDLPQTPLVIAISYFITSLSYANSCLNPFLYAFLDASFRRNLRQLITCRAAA
TAAR1 antag = human TAAR1 antagonism | hit rate 1.5% among 360,000 | Q96RJ0 | AID 624466 | CHO RD-HGA16 TAAR1, Fluo-8 calcium fluorescence, antagonist | inhibition, % at 3 µM;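 active means inhibition above a per-plate cutoff, the mean inhibition of test compounds on that plate plus 3 SD, cut at about 49% in these data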;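 further: 0% = DMSO plus EC80 beta-PEA response and 100% = DMSO alone without agonist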
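System: CHO RD-HGA16 cells bearing hTAAR1. Reagent: EC80 β-phenethylamine stimulus. Schedule: seeding 17-24 h prior, 75-min 37 °C, 30-min RT dye loading. Signal: Fluo-8 intracellular calcium dye fluorescence, real-time kinetic reads. Read-out: % inhibition from peak post-agonist over basal fluorescence ratio. Benchmarks: vehicle wells and EC80 agonist wells. Replicates: n of 1.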
TAAR1 ag conf = human TAAR1 agonism, confirmed; hit rate 82% among 2,400; activation, % at 3 µM; shares compounds with TAAR1 agonist; CHO RD-HGA16 TAAR1, Fluo-8 calcium fluorescence; scaled: DMSO 0%, maximal phenethylamine 100%;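 active means activation above a cutoff set at the run's mean compound activation plus 3 SD, cut at about 39% in these data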
Ga16 nonsel ag = counter-screen for TAAR1 agonists: nonselective agonists in parental cells | shares compounds with TAAR1 agonist | CHO-Ga16 parental, Fluo-8 calcium fluorescence; normalized to maximal ATP response, DMSO zero | activation, % at 3 µM | hit rate 50% among 2,400 | AID 651787;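 active means activation above the run cutoff, the mean activation over all tested wells plus 3 SD, cut at about 12% in these data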;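 further: 0% = DMSO wells and 100% = maximal ATP response on the peak over basal ratio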
TAAR1 desensitize = human TAAR1 agonist that also desensitizes the receptor | shares compounds with TAAR1 agonist | CHO RD-HGA16 hTAAR1, Fluo-8 calcium, beta-PEA response inhibition | inhibition, % at 3 µM | hit rate 46% among 2,400 | AID 651951;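 active means inhibition above the run cutoff, the mean inhibition of all test compounds plus 3 SD, cut at about 49% in these data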;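 further: beta-PEA stimulus applied at its EC80; loss of beta-PEA calcium signal after compound pretreatment read as receptor desensitization; 0% = DMSO with beta-PEA at EC80 and 100% = DMSO alone without agonist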
Ga16 antag count = nonselective Ga16 antagonist in TAAR1 agonist counter-screen | shares compounds with TAAR1 agonist | CHO-Ga16 ATP-induced calcium, Fluo-8 fluorescence | inhibition, % at 3 µM | hit rate 39% among 2,400;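 active means inhibition above the plate's mean compound inhibition plus 3 SD, computed per plate, cut at about 22% in these data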;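 further: 0% = EC80 ATP with DMSO and 100% = DMSO wells without ATP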
Starred values were filed as active, the others as inactive. Hits are enriched below; roughly 4.6% of the tested compounds scored in any of these assays.

What do the screens show for `Cc1ccc(Cc2c(C3CCCCC3)nc3ccc(C)cn23)cc1`?
TAAR1 agonist: 16.2; TAAR1 antag: -10.4

How did Cc1nn(CC(=O)N/N=C/c2cccs2)c(C)c1[N+](=O)[O-] do in these assays?
CHO parental Ca: -5.2; TAAR1 agonist: 56.6*; OX1R antag-1: 12.7; OX1R antag-2: -8.8; GPR7 antagonist: -19.5; TAAR1 antag: 37.6; TAAR1 ag conf: 80.0*; Ga16 nonsel ag: 5.5; TAAR1 desensitize: 72.3*; Ga16 antag count: 3.6

Results for Cc1nn(-c2ccccc2)c(Cl)c1C1C(C#N)=C(N)Oc2c1c(C)nn2-c1ccccc1 (centres undefined) ?
CHO parental Ca: -19.0; TAAR1 agonist: 61.3*; OX1R antag-1: 23.9; OX1R antag-2: -33.3; GPR7 antagonist: -1.1; TAAR1 antag: 24.9; TAAR1 ag conf: 57.8*; Ga16 nonsel ag: 34.0*; TAAR1 desensitize: 35.9; Ga16 antag count: 25.3*

What do the screens show for `CN(C)S(=O)(=O)c1ccc(C(=O)/C=C/c2cccnc2)cc1`?
CHO parental Ca: 0.6; TAAR1 agonist: -2.1; OX1R antag-1: 29.4; OX1R antag-2: -12.2; GPR7 antagonist: 5.0; TAAR1 antag: 1.8

What do the screens show for `FC(F)(F)c1cccc(NC(=S)N2CCN(c3ccccn3)CC2)c1`?
CHO parental Ca: -18.5; TAAR1 agonist: 35.6; OX1R antag-1: 1.7; OX1R antag-2: -10.8; GPR7 antagonist: -3.5; TAAR1 antag: 17.4

How did CC(C)(c1ccccc1)c1ccc(OCCCNCCO)cc1 do in these assays?
CHO parental Ca: 7.7; TAAR1 agonist: 53.0*; OX1R antag-1: 3.0; OX1R antag-2: 5.6; GPR7 antagonist: 6.5; TAAR1 antag: -0.4; TAAR1 ag conf: 84.7*; Ga16 nonsel ag: 41.0*; TAAR1 desensitize: 44.3; Ga16 antag count: 16.2

What do the screens show for `O=C(NCCc1ccccc1)c1cnc2n(c1=O)CCS2`?
CHO parental Ca: -7.2; OX1R antag-1: 14.8; OX1R antag-2: -4.6; GPR7 antagonist: -6.4; Ga16 nonsel ag: 5.1; Ga16 antag count: 2.2

How did Cc1cc(C(=O)CN2C(=O)NC(C)(c3ccc(F)c(F)c3)C2=O)c(C)n1C1CC1 (centres undefined) do in these assays?
TAAR1 agonist: 68.1*; TAAR1 antag: 48.0; TAAR1 ag conf: 84.3*; Ga16 nonsel ag: 30.2*; TAAR1 desensitize: 38.7; Ga16 antag count: 16.3

How did CC1=C(C(=O)N2CCOCC2)CC(CC(=O)NCc2cccs2)C(=O)N1CCC1=CCCCC1 (centres undefined) do in these assays?
TAAR1 agonist: 0.4; TAAR1 antag: -27.3

Results for Cc1ccc(NC(=O)CN(C)S(=O)(=O)c2cccc3nsnc23)cc1 ?
CHO parental Ca: -0.5; TAAR1 agonist: 9.6; OX1R antag-1: 52.9; OX1R antag-2: -15.9; GPR7 antagonist: 1.0; TAAR1 antag: -3.1

How did Cc1cc(C)c2nc(N3CCC(C(=O)NCCCN4CCCCC4)CC3)sc2c1 do in these assays?
CHO parental Ca: -7.4; TAAR1 agonist: -1.0; OX1R antag-1: 1.4; OX1R antag-2: -19.8; GPR7 antagonist: 6.7; TAAR1 antag: -0.5

How did COc1ccc(/C=N/NC(=O)c2cc3cc(OC)c(OC)cc3[nH]2)cc1 do in these assays?
CHO parental Ca: -14.1; TAAR1 agonist: 2.8; OX1R antag-1: 37.4; OX1R antag-2: -23.1; GPR7 antagonist: 7.9; TAAR1 antag: 1.0

What do the screens show for `O=C(COC(=O)/C=C/c1ccc(OC(F)F)cc1)NCc1cccs1`?
CHO parental Ca: 4.7; TAAR1 agonist: 82.3*; OX1R antag-1: 7.0; OX1R antag-2: 7.5; GPR7 antagonist: -18.4; TAAR1 antag: 61.2*; TAAR1 ag conf: 15.3; Ga16 nonsel ag: 10.6; TAAR1 desensitize: -1.3; Ga16 antag count: 5.2

Results for COC(=O)c1c(-c2ccc(S(C)(=O)=O)cc2)sc2cc(OC)ccc12 ?
CHO parental Ca: 5.8; TAAR1 agonist: 12.9; OX1R antag-1: 8.0; OX1R antag-2: -0.6; TAAR1 antag: 8.6

How did O=C(CSc1ccccc1)Nc1ccc(C(=O)Nc2ccc(O)cc2)cc1 do in these assays?
TAAR1 agonist: 75.2*; GPR7 antagonist: 4.9; TAAR1 antag: 27.3; TAAR1 ag conf: 1.1; Ga16 nonsel ag: -0.3; TAAR1 desensitize: 2.8; Ga16 antag count: 13.6

Results for C[C@H]1[C@H](c2ccccc2)Oc2cccc(NCCc3ccccc3)c2S(=O)(=O)N1Cc1ccc(F)cc1 ?
TAAR1 agonist: 78.9*; TAAR1 antag: 2.1; TAAR1 ag conf: 70.2*; Ga16 nonsel ag: 2.0; TAAR1 desensitize: 17.6; Ga16 antag count: 9.7

Results for CC(C)NC(=O)Nc1ccc2c(c1)C(=O)N([C@H](C)CO)C[C@H](C)[C@@H](CN(C)C(=O)Nc1ccc(C(F)(F)F)cc1)O2 ?
CHO parental Ca: -3.1; TAAR1 agonist: 0.3; OX1R antag-1: 1.8; OX1R antag-2: 2.6; TAAR1 antag: 5.4

How did COc1ccc2[nH]c3c(=O)n(N)c(=O)[nH]c3c2c1 do in these assays?
TAAR1 agonist: 4.0; GPR7 antagonist: -5.4; TAAR1 antag: -0.5

Results for O=C(CSc1nc2[nH]ncc2c(=O)n1-c1ccccc1)c1ccc2c(c1)OCCO2 ?
CHO parental Ca: 2.1; TAAR1 agonist: 75.2*; OX1R antag-1: 17.1; OX1R antag-2: -4.7; GPR7 antagonist: -1.3; TAAR1 antag: 57.9*; TAAR1 ag conf: 67.3*; Ga16 nonsel ag: 20.9*; TAAR1 desensitize: 49.6*; Ga16 antag count: 27.2*

Results for CCCCn1c(N)c(N(CC)C(=O)CSc2nnc(-c3ccco3)n2CC)c(=O)[nH]c1=O ?
CHO parental Ca: -8.8; TAAR1 agonist: 0.3; OX1R antag-1: 5.7; OX1R antag-2: 3.6; TAAR1 antag: -4.0
